Results filed as inconclusive are left out. Active and inactive are the calls of the source.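 The calls were made as follows: active = viability below 80% at one or more tested concentrations; inconclusive = replicate runs disagree on the 80% viability cutoff; inactive = viability above 80% at every tested concentration.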

Experimental findings from PubChem BioAssay AID602228 (Southern Research Specialized Biocontainment Screening …, 2012) are described below.

Assay [1] concerns Vero E6 viability, CellTiter-Glo luminescence, 72 h. The experiment in a line: Vero E6 cell cytotoxicity, dose response, cytotoxicity control for PfM1AAP inhibitor project, set 2 (AID 602228). An outline of the steps:
(§1)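 Test system: Vero E6 cell line; Input: 3000 Vero E6 cells per well; Signal: CellTiter-Glo luminescence measuring cellular ATP; Evaluation: % viability and CC50 from 4-parameter curve; Medium: E-MEM complete growth medium with 10% FBS; Times: 72 h treatment at 37 °C; Controls: vehicle-treated cell wells; Compound dosing: 10 concentrations, 2-fold dilution steps.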

Experiment in assay [2]: as above
The note with it: Vero E6 viability, CellTiter-Glo luminescence, 72 h; at 50 µM (top of the series). An outline of the steps: as §1
(In general: In ATP-based viability assays light output follows the ATP content of the culture.)

As usually defined, the CC50 is the concentration giving 50% cytotoxicity. For `O=C(NCc1ccc(Cl)cc1)C1CCN(S(=O)(=O)c2ccc(Br)s2)CC1`, the CC50 in assay [1] was 17.7 µM.

Take `O=C(NCc1ccccc1)C1CCN(S(=O)(=O)c2ccc(Br)s2)CC1`: the cytotoxic concentration (CC50) in assay [1] is 47.4 µM.

Broadly, the viability is a per cent measure of how many cells are alive, often set against a control. With `O=C(NCc1ccc2c(c1)OCO2)C1CCN(S(=O)(=O)c2ccc(Br)s2)CC1`, the viability in assay [2] is 89.3% (inactive).

Turning to `O=C(NCc1ccc(F)cc1)C1CCN(S(=O)(=O)c2ccc(Br)s2)CC1`, the CC50 in assay [1] is 39.6 µM.

For `CC[C@H](C)[C@H](NS(=O)(=O)c1ccc(Br)s1)C(=O)NCc1ccc2c(c1)OCO2`, the viability in assay [2] is 95.3% (inactive).
